Assay outcomes: PubChem BioAssay, several laboratories
Hits are enriched below; roughly 3.8% of the tested compounds scored in any of these assays.
HSF1 activator: HSF-1 activators, primary screen, NIH3T3-HGL cells, MG132 stress, luminescence, single point; NIH3T3-HGL HSF-1 luciferase reporter, 8 h; 100% = twice DMSO control signal; activation, % at 9 µM; 300,000 tested, 1.7% active;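 active means mean replicate activation of at least 50% with a set share of replicates each reaching 50%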
HSF1 inh: HSF1 inhibitors in luciferase reporter cells, primary screen, cell-based, NIH3T3, luminescence; NIH3T3-HGL HSE-luciferase, MG132-induced, luminescence 8 h; active compounds read low; activity change, negative = inhibition, % at 7.5 µM (by protocol); 300,000 tested, 0.77% active; AID 2098, 2009;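 active means more than half of replicate wells show activity change below -50%, luminescence cut by over half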;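 further: luciferase reports HSF-1 transcriptional activity via heat shock element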
Lipid droplet: inhibitors of hepatocyte lipid droplet formation, primary screen, imaging, high-throughput imaging, BODIPY stain | inhibition, % at 6.5 µM | AML12 mouse hepatocytes, oleate lipid droplets | 240,000 tested, 0.4% active;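 active means lipid droplet intensity inhibited by at least 50%, with more than 500 cells counted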
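Test system: AML12 hepatocytes (mouse); reagent: oleate loading, 100 µM; dosing: one dose, 6.5 µM compound; incubation: overnight exposure; signal: fluorescence imaging, 20x objective, two fields per well; read-out basis: % inhibition of corrected integrated BODIPY droplet signal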
NS3 helicase inh: inhibitors of HCV NS3 helicase, primary screen, biochemical, Cy5 molecular beacon fluorescence | Hepatitis C virus NS3 helicase | NS3 helicase DNA unwinding | inhibition, % at 10.9 µM | 290,000 tested, 0.56% active;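 active means inhibition above the mean of all tested compounds plus 3 SD, set per campaign, cut at about 35% in these data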
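System: NS3 helicase fragment of HCV / Schedule: 1 h at 25 °C / Control set: DMSO alone as 0% and 110 µM thioflavine S as 100% / Reagent: Cy5/quencher beacon DNA duplex and ATP to start / Technique: Cy5 fluorescence / Replication: singlicate / Evaluation: % inhibition of end-to-start signal ratio versus controls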
HSP90 refold inh: HSP90 inhibitors, primary screen, cell lysate, luminescence; Heat shock protein HSP 90 (rabbit reticulocyte lysate; luciferase refolding); Rabbit reticulocyte lysate, luciferase refolding luminescence, 3 h; inhibition, % at 5.6 µM; 290,000 tested, 0.91% active; AID 1789, 2009;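 active means inhibition above the screen-wide mean plus 3 SD, computed separately per campaign, cut at about 16% in these data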;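 further: inhibitors lower the luminescence because luciferase stays unfolded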
NS3 hel confirm: HCV NS3 helicase inhibitors, retest, confirmation, biochemical, Cy5 molecular beacon fluorescence, triplicate; AID 1943, 2009; shares compounds with NS3 helicase inh; inhibition, % at 10.9 µM; NS3 helicase DNA unwinding; 1,600 tested, 31% active;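 active means inhibition above the mean of all tested compounds plus 3 SD, cutoff set per campaign, cut at about 36% in these data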
FID counter trip: compounds displacing fluorescent DNA intercalator, artefact control for HCV NS3 helicase inhibitor project, biochemical, FID fluorescence, triplicate | shares compounds with NS3 helicase inh | DNA fluorescent intercalator displacement | inhibition, % at 7.9 µM | 1,600 tested, 4% active | AID 1945, 2009; in the data active means inhibition above about 37%;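 further: higher means more displacement of ethidium bromide from the DNA hairpin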
DNA FID DR: compounds displacing fluorescent intercalator from DNA, dose response, counter-screen for HCV NS3 helicase inhibitor project, biochemical, fluorescence; shares compounds with NS3 helicase inh; fluorescent intercalator displacement from DNA; IC50, µM; 120 tested, under 10 active; call rule not given here
Hits are given with their value; – = inactive; ? = inconclusive; · = not tested or not shown.

SMILES | HSF1 activator | HSF1 inh | Lipid droplet | NS3 helicase inh | HSP90 refold inh | NS3 hel confirm | FID counter trip | others
CSc1nsc(SCC(=O)N2CCCCC2)n1 | – | – | – | – | – | · | ·
COC(=O)c1c(NC(=O)CC2SC(N)=NC2=O)sc2c1CCC(C)C2 (centres undefined) | – | – | – | – | – | · | ·
Cn1c2ccccc2c(=O)c2ccc(-c3ccc4c(c3)OCO4)cc21 | ? | – | – | 43 | – | – | –
CCC(=O)N1c2ccc(S(=O)(=O)NCCc3ccccc3)cc2CC1C (centres undefined) | – | – | – | – | – | · | ·
COc1ccc(N2CCN(C(=O)NCc3ccc(OC)c(OC)c3)CC2)cc1 | – | – | – | – | – | · | ·
N=C1/C(=C\c2ccc(-c3ccc(C(=O)O)cc3)o2)C(=O)N=C2SC=C(c3ccccc3)N12 | – | – | – | 36.5 | – | 72.6 | –
Nc1ncc(Br)cc1S(=O)(=O)NCCC(=O)NCCc1ccc(Cl)cc1 | – | – | – | – | – | · | ·
COC(=O)c1ccc(NC(=O)COc2ccc([N+](=O)[O-])cc2)cc1 | – | – | – | – | – | · | ·
CCC(C)NC(=O)CC(c1ccc(OC)cc1)n1cccc1 (centres undefined) | – | – | · | – | – | · | ·
CCCN1C(=O)/C(=C/c2ccc(N3CCOCC3)cc2)NC1=S | – | – | – | – | – | · | ·
CC(=O)c1cccc(NS(=O)(=O)c2ccc(C(=O)Nc3ccccc3)cc2)c1 | – | – | – | 42 | – | – | –
O=S(=O)(c1ccccc1)c1cnc(-c2ccccc2)nc1N1CCCCC1 | – | – | – | – | – | · | ·
CCOC(=O)N1CCN(Cc2nc3c(c(=O)n(C)c(=O)n3C)n2Cc2ccccc2C)CC1 | – | – | · | 60.8 | – | – | –
COc1cc(SSc2cc(OC)cc([N+](=O)[O-])c2N)c(N)c([N+](=O)[O-])c1 | 88 | – | – | – | – | – | –
CCCn1c(CN2CCN(C(=O)OCC)CC2)nc2c1c(=O)n(C)c(=O)n2C | – | – | – | – | – | · | ·
Cc1cc(OCc2nnc(SC(C)C(=O)O)n2-c2ccccc2)ccc1Cl (centres undefined) | – | – | – | 53 | – | 40 | –
Cc1sc2nc3c(SC(C)C(=O)O)cc(C(=O)c4ccccc4O)cn3c(=O)c2c1C (centres undefined) | – | – | – | 45 | – | 70 | 56
Cc1cc(/C=C2\SC(=S)NC2=O)c(C)n1-c1ccccc1 | – | – | – | 39 | – | – | –
Cc1cccc(CCNC(=O)COc2cc(=O)n(C)c3ccccc23)c1 | – | – | – | – | – | · | ·
CCOCc1nnc(NC(=O)CS(=O)(=O)c2ccc(C)cc2)s1 | – | – | – | – | – | · | ·
C=CCN1C(=O)/C(=c2\sc3nc(=O)c(Cc4ccc(OC)c(OC)c4)nn3c2=O)c2ccccc21 | – | – | – | 46 | – | – | –
CCCCCC(=O)Nc1nc(C)c(-c2csc(Nc3cc(OC)ccc3OC)n2)s1 | – | – | · | 39 | – | – | –
COc1ccccc1CN(C)C(=O)c1ccc(COc2ccccc2)cc1 | – | – | – | – | – | · | ·
Cc1cc(C2=NNC(=NCc3ccccc3)SC2)c(C)n1-c1c(C)n(C)n(-c2ccccc2)c1=O | · | · | – | 36.5 | – | – | –
O=C(C1=C(O)C(=O)N(CCN2CCOCC2)C1c1cccc([N+](=O)[O-])c1)c1cccs1 (centres undefined) | – | – | – | – | – | · | ·
SMILES | HSF1 activator | HSF1 inh | Lipid droplet | NS3 helicase inh | HSP90 refold inh | NS3 hel confirm | FID counter trip | others
CCOC(=O)c1cc(-c2ccc(/C=C3/C(=O)NC(=O)C(C#N)=C3C)o2)ccc1Cl | – | – | · | 50 | – | 71 | 75
C=C1CC2C(=O)N(Cc3ccccc3)C(C(=O)OCC)(C(=O)OCC)C1N2C(=O)OC(C)(C)C (centres undefined) | – | – | · | · | · | · | ·
COc1ccccc1-c1cc(C(=O)N2CCCC2)no1 | – | – | – | – | – | · | ·
CC1CC(C)CN(S(=O)(=O)N2CCC(C(=O)NCCC3=CCCCC3)CC2)C1 (centres undefined) | – | – | – | – | – | · | ·
O=C1/C(=C/C=C/c2ccco2)SC(=S)N1c1ccc(O)cc1 | – | – | – | 51 | – | 91 | – | DNA FID DR=–
Cc1cc(C(=O)N2CCCC(C(=O)c3cccc(C(F)(F)F)c3)C2)nc(C)n1 (centres undefined) | – | – | – | – | – | · | ·
C[C@@H]1CCC2[C@](C)(CO)[C@@H](O)CC[C@]2(C)[C@@]12CC[C@@](CO)(CC(=O)O)O2 (some centres undefined) | – | – | – | – | – | · | ·
CC1=CC2=NC(=O)/C(=C/c3coc4ccc(Cl)cc4c3=O)C(=N)N2O1 | – | – | – | 42 | – | – | –
CN1CCN(S(=O)(=O)c2ccc(N3CCN(C(c4ccccc4)c4ccccc4)CC3)nc2)CC1 | – | – | – | 43 | – | – | 51
COc1ccccc1N1C(=N)S/C(=C\c2ccc(-c3ccccc3C(=O)O)o2)C1=O | – | – | – | 41 | – | 40 | –
Cn1c(=O)c(=O)n(C)c2cc(S(=O)(=O)N3CCCC3C(=O)Nc3ccccc3F)ccc21 (centres undefined) | – | – | – | – | – | · | ·
COc1cccc(NC(=S)Nc2cccc3ccccc23)c1 | – | – | – | 49 | – | – | –
COc1cc(C2/C(=C(\O)c3ccc4c(c3)OCCO4)C(=O)C(=O)N2c2nnc(C)s2)cc(OC)c1OC (centres undefined) | – | – | – | – | – | · | ·
Cc1ccc(OCC(=O)N/N=C/C=C/c2ccco2)c(Br)c1 | – | – | – | – | – | · | ·
CN1CCN(C(CNC(=O)C(=O)NC2CCCC2)c2ccc(F)cc2)CC1 (centres undefined) | – | – | · | · | · | · | ·
CC(C)(C)C(C(Oc1ccc(Cl)cc1)n1cncn1)n1nnnc1C(c1cccc(Cl)c1)N1CCCCC1 (centres undefined) | – | – | – | 39 | – | – | –
Cc1ccc(Nc2cc(C)nn2-c2nc(C)cc(=O)[nH]2)cc1 | – | – | · | 39 | – | – | –
COc1ccc(N=C2NC(=O)/C(=C\C=C\c3ccco3)S2)cc1 | 124 | – | – | 46 | – | 36 | – | DNA FID DR=–
COc1ccc(Br)cc1C1CC(=O)N2CN(Cc3ccccc3)CSC2=C1C#N (centres undefined) | – | – | · | 51 | – | 40 | –
CCOc1ccc(/C=c2\sc3nc(-c4ccco4)nn3c2=O)cc1OCC | · | · | – | 38 | – | 47 | – | DNA FID DR=–
C=CCSc1n[nH]c(-c2ccc(OC)cc2)n1 | – | – | – | 39 | – | – | –
COc1ccc(/C=C2\Sc3ccc(C(=O)NCCCN4CCCC4)cc3N(C)C2=O)cc1OC | – | – | – | – | – | · | ·
Cc1cc(-c2nnc(CCC(=O)NCc3cc(F)cc(C(F)(F)F)c3)o2)no1 | – | – | – | – | – | · | ·
